Data as given in ChEMBL document CHEMBL3352355, “Synthesis of novel polysubstituted (2SR,4RS)-2-heteroaryltetrahydro-1,4-epoxy-1-benzazepines and cis-2-heteroaryl-4-hydroxytetrahydro-1H-1-benzazepines as antiparasitic agents” (Eur J Med Chem, 2014).

Columns and labels:
Trypanosoma cruzi [1] = assay: Antiparasitic activity against amastigote stage of Trypanosoma cruzi infected in Vero cells assessed as parasite growth inhibition after 24 hrs by hemocytometery; type: functional, organism-based; settings: Trypanosoma cruzi, Vero, 24 h; read-out: IC50
Procedure, shortened: (§1)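 Host cells were Vero for T. cruzi (infected with tissue-derived trypomastigotes) and THP-1 (PMA-transformed, 10 ng/mL) for L. (L.) infantum (infected with late-phase promastigotes), at 1:10 cell:parasite for 24 h. Serial dilutions were given as two doses, the second on day 3 with a medium change. Read-out was % infected cells on methanol-fixed, Giemsa-stained slides (300 cells). IC50 came from sigmoidal regression; experiments in duplicate, concentrations in triplicate.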

Trypanosoma cruzi [2] = assay: Antiparasitic activity against epimastigote stage of Trypanosoma cruzi infected in Vero cells assessed as parasite growth inhibition […] by hemocytometery; type: functional, organism-based
Procedure, shortened: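 Exponential-phase T. cruzi Sylvio X10 epimastigotes (LIT medium with hiFCS) or L. (L.) infantum MHOM/BR/74/PP75 promastigotes (RPMI 1640, hemin, HEPES, 10% hiFCS) were exposed to threefold serial dilutions (0.3–300 µg/mL) for 72 h at 28 °C. Viable parasites were counted by hemocytometer with 0.25% eosin yellow. IC50 came from sigmoidal regression, given as mean ± SD.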

Leishmania infantum [3] = assay: Antiparasitic activity against promastigote stage of Leishmania infantum assessed as parasite growth inhibition after 72 hrs by hemocytometery
[4] = Cytotoxicity against African green monkey Vero cells; type: cell-based; settings: chlorocebus sabaeus
Procedure, shortened: (§2)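 Vero monolayers or THP-1 cells (made adherent with 10 ng/mL PMA), in RPMI 1640 with 10% hiFCS, were exposed to compound (0.3–300 µg/mL) for 72 h at 37 °C, 5% CO2. Viability was measured by MTT, with formazan dissolved in DMSO and read at 580 nm. % cytotoxicity was calculated against untreated cells; CC50 came from sigmoidal regression, given as mean ± SD.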

[5] = Selectivity index, ratio of CC50 for human THP1 cells to IC50 for promastigote stage of Leishmania infantum; type: functional, THP-1
Procedure, shortened: (§3)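 Selectivity index was calculated as CC50 in Vero (T. cruzi) or THP-1 (L. infantum) cells divided by parasite IC50. Both values came from 72 h mammalian-cell MTT assays and the parasite assays; SI ≥ 3 was defined as parasite-selective.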

Leishmania infantum [6] = assay: Antiparasitic activity against amastigote stage of Leishmania infantum infected in THP1 cells assessed as parasite growth inhibition after 24 hrs by hemocytometery; type: functional, organism-based, THP-1; settings: Leishmania infantum, THP-1, 24 h; read-out: IC50; procedure, shortened: as §1
[7] = Cytotoxicity against human THP1 cells; type: cell-based; settings: THP-1 cells; procedure, shortened: as §2
[8] = Selectivity index, ratio of CC50 for African green monkey Vero cells to IC50 for epimastigote stage of Trypanosoma cruzi; type: functional; procedure, shortened: as §3
[9] = Selectivity index, ratio of CC50 for African green monkey Vero cells to IC50 for amastigote stage of Trypanosoma cruzi; type: functional; procedure, shortened: as §3

Row | SMILES | IC50 (Trypanosoma cruzi [1]) | IC50 (Trypanosoma cruzi [2]) | IC50 (Leishmania infantum [3]) | CC50 [4] | Selectivity Index [5] | IC50 (Leishmania infantum [6]) | CC50 [7] | Selectivity Index [8] | Selectivity Index [9]
1 | Cn1cccc1[C@@H]1C[C@H]2Cc3cc(F)ccc3N1O2 (mixture of isomers) | > 387 µM | 414 µM | 316 µM | 533 µM | 6.9 | > 387 µM | 2180 µM | 1.3 | –
2 | Cc1ccc([C@@H]2C[C@H]3Cc4ccccc4N2O3)s1 (racemic) | 91.5 µM | 147 µM | 52 µM | 878 µM | 9.6 | > 389 µM | 497 µM | 6 | 9.6
3 | Brc1ccc([C@@H]2C[C@H]3Cc4ccccc4N2O3)s1 (racemic) | 137 µM | 62.2 µM | 36.1 µM | 1800 µM | 34.7 | > 312 µM | 1250 µM | 28.9 | 13.2
4 | FC(F)(F)Oc1ccc2c(c1)C[C@@H]1C[C@@H](c3cccs3)N2O1 (racemic) | 73.9 µM | 143 µM | 256 µM | > 306 µM | >1.2 | > 306 µM | > 306 µM | >2.1 | >4.1
5 | c1coc([C@@H]2C[C@H]3Cc4ccccc4N2O3)c1 (racemic) | > 440 µM | 229 µM | 45.3 µM | 1560 µM | 14.7 | > 440 µM | 663 µM | 6.8 | –
6 | Cc1ccc([C@@H]2C[C@H]3Cc4cc(F)ccc4N2O3)o1 (racemic) | > 386 µM | 192 µM | 102 µM | 1080 µM | 3.3 | > 128 µM | 338 µM | 5.6 | –
7 | O=[N+]([O-])c1ccc([C@@H]2C[C@H]3Cc4cc(OC(F)(F)F)ccc4N2O3)o1 (racemic) | > 281 µM | > 843 µM | 66.6 µM | 214 µM | 6.1 | > 281 µM | 404 µM | – | –
8 | Fc1ccc2c(c1)C[C@@H]1C[C@@H](c3ccoc3)N2O1 (racemic) | > 408 µM | 151 µM | 103 µM | > 1220 µM | 11.9 | > 408 µM | > 1220 µM | >8.1 | –
9 | FC(F)(F)Oc1ccc2c(c1)C[C@@H]1C[C@@H](c3ccoc3)N2O1 (racemic) | > 107 µM | 192 µM | 25.2 µM | 180 µM | >76.6 | > 322 µM | > 1930 µM | 0.9 | –
10 | Cc1ccsc1[C@@H]1C[C@H](O)Cc2ccccc2N1 (relative stereo) | > 128 µM | 143 µM | 156 µM | 616 µM | 3.7 | > 128 µM | 579 µM | 4.3 | –
11 | O[C@@H]1Cc2cc(Cl)ccc2N[C@H](c2cccs2)C1 (relative stereo) | > 119 µM | 95.1 µM | 49.5 µM | 164 µM | 2.3 | > 119 µM | 115 µM | 1.7 | –
12 | O[C@@H]1Cc2cc(F)ccc2N[C@H](c2cccs2)C1 (relative stereo) | > 380 µM | 764 µM | 120 µM | 218 µM | 1.6 | > 380 µM | 190 µM | 0.3 | –
13 | O[C@@H]1Cc2cc(OC(F)(F)F)ccc2N[C@H](c2ccoc2)C1 (relative stereo) | > 106 µM | 602 µM | 43.1 µM | 95.4 µM | 10.7 | > 106 µM | 460 µM | 0.2 | –

Stronger by IC50 (Trypanosoma cruzi [2]), values ahead:

Row | IC50 (Trypanosoma cruzi [1]) | IC50 (Trypanosoma cruzi [2]) | SMILES | IC50 (Leishmania infantum [3]) | CC50 [4] | Selectivity Index [5] | IC50 (Leishmania infantum [6]) | CC50 [7] | Selectivity Index [8] | Selectivity Index [9]
14 | > 120 µM | 25.4 µM | Clc1ccc2c(c1)C[C@@H]1C[C@@H](c3cccs3)N2O1 (racemic) | 20.7 µM | > 361 µM | >17.5 | > 120 µM | > 361 µM | >14.2 | –
15 | 101 µM | 24.8 µM | Cc1ccc([C@@H]2C[C@H]3Cc4cc(Cl)ccc4N2O3)s1 (racemic) | 32.3 µM | 1140 µM | >63.8 | > 344 µM | > 2060 µM | 46.1 | 11.3
16 | 99 µM | 11.7 µM | Cc1ccsc1[C@@H]1C[C@H]2Cc3cc(Cl)ccc3N1O2 (racemic) | 32.3 µM | 183 µM | 7.7 | > 344 µM | 250 µM | 15.6 | 1.9
17 | > 364 µM | 30.9 µM | Cc1ccc([C@@H]2C[C@H]3Cc4cc(F)ccc4N2O3)s1 (racemic) | 92 µM | 944 µM | 2.5 | > 121 µM | 234 µM | 30.6 | –
18 | 54.6 µM | 34.7 µM | Fc1ccc2c(c1)C[C@@H]1C[C@@H](c3ccc(Br)s3)N2O1 (racemic) | 7.3 µM | > 295 µM | >40.6 | > 295 µM | > 295 µM | >8.5 | >5.4
19 | > 293 µM | 43.9 µM | Cc1ccc([C@@H]2C[C@H]3Cc4cc(OC(F)(F)F)ccc4N2O3)s1 (racemic) | 10.5 µM | 170 µM | 26.8 | > 293 µM | 282 µM | 3.9 | –
20 | 202 µM | 47.2 µM | Cc1ccsc1[C@@H]1C[C@H]2Cc3cc(OC(F)(F)F)ccc3N1O2 (racemic) | 11.4 µM | 61.7 µM | >153.9 | > 293 µM | > 1760 µM | 1.3 | 0.3
21 | > 122 µM | 53 µM | O=[N+]([O-])c1ccc([C@@H]2C[C@H]3Cc4ccccc4N2O3)o1 (racemic) | 107 µM | 51.4 µM | 2.2 | > 368 µM | 234 µM | 1 | –
22 | – | 53.1 µM | Clc1ccc2c(c1)C[C@@H]1C[C@@H](c3ccco3)N2O1 (racemic) | 47.3 µM | 353 µM | >24.3 | > 128 µM | > 1150 µM | 6.7 | –
23 | 312 µM | 46.2 µM | Cc1ccc([C@@H]2C[C@H]3Cc4cc(Cl)ccc4N2O3)o1 (racemic) | 19.1 µM | 1160 µM | 19.6 | > 130 µM | 374 µM | 25.1 | 3.7
24 | 70.1 µM | 47.7 µM | Fc1ccc2c(c1)C[C@@H]1C[C@@H](c3ccco3)N2O1 (racemic) | 83.2 µM | > 408 µM | >14.7 | > 136 µM | > 1220 µM | >8.6 | >5.8
25 | 284 µM | 29.7 µM | O=[N+]([O-])c1ccc([C@@H]2C[C@H]3Cc4cc(F)ccc4N2O3)o1 (racemic) | 10.7 µM | 422 µM | 50.4 | > 115 µM | 539 µM | 14.2 | 1.5
26 | > 114 µM | 14.6 µM | Cc1ccc([C@@H]2C[C@H](O)Cc3cc(Cl)ccc3N2)s1 (relative stereo) | 64.4 µM | 154 µM | >31.8 | > 341 µM | > 2050 µM | 10.5 | –
27 | 1.6 µM | 4 µM | CC1CS(=O)(=O)CCN1/N=C/c1ccc([N+](=O)[O-])o1 (stereo unspecified) [NIFURTIMOX] | – | 67.5 µM | – | – | – | 17 | 43
